Measurements as given in ChEMBL document CHEMBL1141789, “Minutosides A and B, antifungal sulfated steroid xylosides from the patagonian starfish Anasterias minuta” (2005).
Active and inactive are the calls of the source. No cut-off for these calls is given here.

Experiments:
[1] = system: Aspergillus flavus; assay: Antifungal activity against Aspergillus flavus at 5 ug/spot after 2 to 3 days; format: functional
Outline: (§1)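 TLC bioautography. Geometric dilutions were made from freshly prepared stock solutions (1-10 mg mL^-1) in a suitable solvent and spotted onto TLC plates. The read-out was the diameter (mm) of clear inhibition zones against a dark grey background.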

[2] = system: Cladosporium cucumerinum; assay: Antifungal activity against Cladosporium cucumerinum at 5 ug/spot after 2 to 3 days; format: functional; outline: as §1
[3] = system: Aspergillus flavus; assay: Antifungal activity against Aspergillus flavus at 20 to 60 ug/spot after 2 to 3 days; format: functional
Outline: (§2)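 TLC bioautography: geometric dilutions made from freshly prepared stocks (1-10 mg mL^-1) in a suitable solvent, 10 µL spotted per TLC plate. Plates then sprayed with C. cucumerinum (DSM 62122) or A. flavus (BAFC 589) suspended in nutritive medium, incubated 2-3 days in a moist glass box. Read-out: diameter (mm) of clear inhibition zones against dark gray background; benomyl reference.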

[4] = system: Cladosporium cucumerinum; assay: Antifungal activity against Cladosporium cucumerinum at 10 to 60 ug/spot after 2 to 3 days; format: functional; outline: as §2
[5] = system: Aspergillus flavus; assay: Antifungal activity against Aspergillus flavus at 5 to 10 ug/spot after 2 to 3 days; format: functional; outline: as §2
[6] = system: Cladosporium cucumerinum; assay: Antifungal activity against Cladosporium cucumerinum at 10 ug/spot after 2 to 3 days; format: functional, organism-based; outline: as §2
[7] = system: Cladosporium cucumerinum; assay: Antifungal activity against Cladosporium cucumerinum at 20 to 60 ug/spot after 2 to 3 days; format: functional; outline: as §2

| Compound | inhibition zone (IZ) [3] [mm] | inhibition zone (IZ) [4] [mm] | inhibition zone (IZ) [5] [mm] | Activity [6] | Activity [5] | Activity [3] | Activity [4] | Activity [7] | other results |
| --- | --- | --- | --- | --- | --- | --- | --- | --- | --- |
| CCCCNC(=O)n1c(NC(=O)OC)nc2ccccc21 [BENOMYL] | – | – | – | – | – | – | – | – | inhibition zone (IZ) [1]: 14 mm; inhibition zone (IZ) [2]: 15 mm |
| CC(C)[C@H](CC[C@@H](C)[C@H]1C[C@@H](O)[C@@H]2[C@]1(C)CC[C@@H]1[C@@]3(C)CC[C@H](OS(=O)(=O)O)C[C@@H]3[C@@H](O)C[C@]12O)O[C@@H]1OC[C@@H](O)[C@H](O)[C@H]1O [PYCNOPODIOSIDE B] | 5 | 7 | 5 | – | – | – | – | – | – |
| CC(C)[C@H](/C=C/[C@@H](C)[C@H]1C[C@@H](O)[C@@H]2[C@]1(C)CC[C@@H]1[C@@]3(C)CC[C@H](OS(=O)(=O)[O-])C[C@@H]3[C@@H](O)C[C@]12O)O[C@@H]1OC[C@@H](O)[C@H](O)[C@H]1O.[Na+] [MINUTOSIDE A] | 5 | 7 | 5 | – | – | – | – | – | – |
| C[C@H](/C=C/[C@@H](C)[C@H]1C[C@@H](O)[C@@H]2[C@]1(C)CC[C@@H]1[C@@]3(C)CC[C@H](O[C@@H]4OC[C@@H](O)[C@H](O)[C@H]4O)C[C@@H]3[C@@H](O)C[C@]12O)[C@H](C)C(=O)NCCS(=O)(=O)[O-].[Na+] [MINUTOSIDE B] | 5 | – | – | inactive | inactive | – | – | – | inhibition zone (IZ) [7]: 3 mm |
| CC(C)[C@H](CC[C@@H](C)[C@H]1C[C@@H](O)[C@@H]2[C@]1(C)CC[C@@H]1[C@@]3(C)CC[C@H](O)C[C@@H]3[C@@H](O)C[C@]12O)O[C@@H]1OC[C@@H](O)[C@H](O)[C@H]1O | – | – | – | inactive | inactive | inactive | inactive | inactive | – |
| CC(C)[C@H](/C=C/[C@@H](C)[C@H]1C[C@@H](O)[C@@H]2[C@]1(C)CC[C@@H]1[C@@]3(C)CC[C@H](O)C[C@@H]3[C@@H](O)C[C@]12O)O[C@@H]1OC[C@@H](O)[C@H](O)[C@H]1O | – | – | – | inactive | inactive | inactive | inactive | inactive | – |
